The values that follow come from ChEMBL document CHEMBL1153361, “Synthesis and in vitro characterization of radioiodinatable benzodiazepines selective for type 1 and type 2 cholecystokinin receptors” (J Med Chem, 2009).

The source made the active and inactive calls. The rule behind the calls is not given here.

The target in experiment [1] is T1, Cholecystokinin receptor type A (Homo sapiens, UniProt P32238).
T1 sequence (P32238 whole entry): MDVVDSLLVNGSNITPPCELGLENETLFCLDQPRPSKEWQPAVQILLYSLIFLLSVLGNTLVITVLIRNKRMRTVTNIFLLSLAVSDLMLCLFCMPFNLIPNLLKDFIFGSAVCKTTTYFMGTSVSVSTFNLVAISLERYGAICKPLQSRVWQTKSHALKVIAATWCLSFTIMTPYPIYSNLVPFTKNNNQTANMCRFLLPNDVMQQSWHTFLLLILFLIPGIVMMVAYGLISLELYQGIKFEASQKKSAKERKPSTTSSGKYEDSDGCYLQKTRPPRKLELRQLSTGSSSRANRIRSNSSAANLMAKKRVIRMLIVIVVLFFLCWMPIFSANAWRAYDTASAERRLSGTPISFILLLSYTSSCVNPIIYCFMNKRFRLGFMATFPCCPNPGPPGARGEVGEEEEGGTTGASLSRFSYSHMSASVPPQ
Put plainly: biochemical.

The target in experiment [2] is T2, Gastrin/cholecystokinin type B receptor (Homo sapiens, UniProt P32239).
T2 sequence (P32239 whole entry): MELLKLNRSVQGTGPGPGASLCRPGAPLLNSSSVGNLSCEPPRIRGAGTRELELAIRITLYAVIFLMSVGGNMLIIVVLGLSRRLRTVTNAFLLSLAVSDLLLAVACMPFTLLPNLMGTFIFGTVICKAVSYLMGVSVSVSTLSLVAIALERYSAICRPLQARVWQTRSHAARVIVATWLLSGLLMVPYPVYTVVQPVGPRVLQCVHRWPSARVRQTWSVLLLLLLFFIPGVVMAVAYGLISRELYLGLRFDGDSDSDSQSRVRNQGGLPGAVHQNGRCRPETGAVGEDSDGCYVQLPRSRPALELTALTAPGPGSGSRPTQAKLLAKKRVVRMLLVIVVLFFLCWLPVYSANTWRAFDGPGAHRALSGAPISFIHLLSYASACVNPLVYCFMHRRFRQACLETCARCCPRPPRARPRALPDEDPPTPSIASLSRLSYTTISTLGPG
The experiment is described as follows: (§1) Displacement of [125I](R)-1-(3-iodophenyl)-3-(1-methyl-2-oxo-5-phenyl-2,3-dihydro-1Hbenzo[e][1,4]diazepin-3-yl)urea from human CCK2 receptor expressed in CHO cells by gamma spectrometry. The class given is cell-based. The method, boiled down: (§2)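 Homologous competition in membranes (5–10 µg protein) from CHO cells expressing human receptor. 10 pM radioligand (about 20,000 cpm) plus cold ligand 0–1 µM in KRH with 0.2% BSA and 0.01% soybean trypsin inhibitor, 1 h at room temperature. Filtration, gamma counting. Ki fitted by LIGAND nonlinear least squares. Duplicate/triplicate, ≥3 independent experiments.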
(In general: Loss of bound radioactivity is the signal in a displacement assay; it reports binding, not function.)

Experiment [3] has as its target T1, Cholecystokinin receptor type A. Put plainly: Binding affinity to human CCK1 receptor expressed in CHO cell membrane by saturation binding assay. The class given is cell membranes. The method, boiled down:
(§3)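 Membranes (5–10 µg protein) from CHO cells stably expressing human CCK1 or CCK2 receptor, incubated with increasing radioligand in KRH pH 7.4 with 0.2% BSA and 0.01% soybean trypsin inhibitor, 1 h at room temperature. Nonspecific binding taken with 1 µM cold homolog. Filtration, gamma counting. Kd and Bmax fitted in LIGAND.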

In experiment [4] the target is T3, Gastrin/cholecystokinin type B receptor (Homo sapiens) (UniProt P32239).
T3 sequence (whole entry): T2 sequence (P32239 whole entry)
Described as §1. The class given is cell-based. The conditions noted are these: tested as the 125I-labelled form. In outline:
as §2

In experiment [5] the target is T3, Gastrin/cholecystokinin type B receptor (Homo sapiens). Put plainly: Agonist activity at human CCK2 receptor expressed in CHO cells assessed as stimulation of intracellular calcium response. The class given is functional, cell-based. The method, boiled down:
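CHO cells stably expressing human receptor, detached non-enzymatically, loaded with 5 μM Fura-2 AM for 30 min at 37 °C in serum-free Ham's F12. About 2 million cells per measurement were stimulated with test ligand (10 pM to 10 μM) at 37 °C. Fluorescence was read with excitation at 340/380 nm and emission at 520 nm over 300 s. Three independent experiments.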
On the technique in general: A change in cytosolic calcium serves as a functional read-out for many receptors and channels.

The target is the same in experiment [6]. Put plainly: Antagonist activity at human CCK2 receptor expressed in CHO cells assessed as inhibition of CCK8-stimulated intracellular calcium response preincubated for 100 seconds before CCK8 challenge. The class given is functional, cell-based. In outline:
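Fura-2 AM-loaded (5 μM, 30 min, 37 °C) CHO cells stably expressing human receptor, about 2 million per measurement. Cells were pre-incubated 100 s with increasing ligand concentrations, then stimulated with CCK-8 (final 10^-9 M) at 37 °C. Ratiometric read-out with excitation at 340/380 nm and emission at 520 nm, collected over 300 s. Means of 3 independent experiments.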

Experiment [7] concerns the target T2, Gastrin/cholecystokinin type B receptor. The experiment is described as follows: Binding affinity to human CCK2 receptor expressed in CHO cell membrane by saturation binding assay. The class given is cell membranes. In outline: as §3
The target in experiment [8] is T3, Gastrin/cholecystokinin type B receptor (Homo sapiens). Put plainly: Displacement of [125I]CCK from CCK2 receptor in human muscular layer of gall bladder assessed as binding density per mg of tissue by autoradiography. The class given is tissue-based. As to conditions: tested as the 125I-labelled form.
Experiment [9] shares this target. Put plainly: Displacement of [125I]CCK from CCK2 receptor in human medullary thyroid carcinoma assessed as binding density per mg of tissue by autoradiography. As to conditions: tested as the 125I-labelled form.
Experiment [10] shares this target. The experiment is described as follows: Binding affinity to CCK2 receptor in human gastrointestinal stromal tumor in presence of CCK1 antagonist L364718. As to conditions: tested as the 125I-labelled form.
Experiment [11] shares this target. The experiment is described as follows: Induction of receptor internalization in YFP-tagged human CCK2 receptor expressed in CHO cells at 100 nM after 90 mins. The class given is cell-based. In outline:
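CHO cells stably expressing YFP-tagged receptor, grown ≥48 h on coverslips, bound with 100 nM ligand at 4 °C for 90 min in PBS with 0.08 mM CaCl2 and 0.1 mM MgCl2. After washing, cells were warmed to 37 °C for varying times, fixed in 2% paraformaldehyde, and imaged by confocal microscopy for surface versus internal YFP (ex 488, em >505 nm).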

Experiment [12] has the same target. Put plainly: Binding affinity to CCK2 receptor in human gastrointestinal stromal tumor in presence of CCK8. The conditions noted are these: tested as the 125I-labelled form.
The target is the same in experiment [13]. Put plainly: Binding affinity to CCK2 receptor in human gastrointestinal stromal tumor in presence of (R)-1-(3-iodophenyl)-3-(1-methyl-2-oxo-5-phenyl-2,3-dihydro-1Hbenzo[e][1,4]diazepin-3-yl)urea. The conditions noted are these: tested as the 125I-labelled form.

In the case of `CN1C(=O)[C@@H](NC(=O)Nc2cccc([125I])c2)N=C(c2ccccc2)c2ccccc21`, the inhibitory constant (Ki) in [1] was 174 nM; in experiment [2] it was 1 nM. For the same compound, in experiment [3], binding was put at a Kd of 1.15 nM.

For `CN1C(=O)[C@@H](NC(=O)Nc2cccc(I)c2)N=C(c2ccccc2)c2ccccc21`, the Activity entry in [4] and in experiment [6] was “Dose-dependent effect” in each case. In addition, in experiment [5], the outcome was inactive.

Regarding `CN1C(=O)[C@H](NC(=O)Nc2cccc([125I])c2)N=C(c2ccccc2)c2ccccc21`, in experiment [7], binding was characterised by a dissociation constant (Kd) of 2.95 nM. Further, the inhibition constant Ki in [1] is 3.72 nM; in experiment [2], 537 nM.

With `CN1C(=O)[C@H](NC(=O)Nc2cccc(I)c2)N=C(c2ccccc2)c2ccccc21`, the Activity (disintegrations/minute) in experiment [8] turned out to be 970; in experiment [9] it was 602. Besides, the Activity result in [4] and in [6] was “Dose-dependent effect” each time. For the same compound, the result in [10], in [12], in experiment [13] and in [5] was inactive. Besides, the outcome in [11] was Active.

One may read the Ki as the dissociation constant of the complex between target and ligand, obtained from inhibition or displacement. Usually Kd stands for the equilibrium constant for the complex coming apart. Read a low Kd as tighter binding.
